HUVEC prolif 384: inhibitors of HUVEC proliferation, primary screen, cell-based, 384-well. viability, % at 10 µM (by protocol). CellTiter-Glo luminescence, 72 h; active compounds read low. 86,000 tested, 1.1% active;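 active = viability at or below 30%; inactive = viability above 30%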;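 also: 100% = median luminescence of DMSO-only cell control wells on each plate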
Fibroblast inh: antiproliferative effect on LL 47 fibroblasts – human, LL 47 cells, CellTiter-Glo luminescence, primary screen; viability, % at 10 µM; 85,000 tested, 1.1% active; LL 47 human lung fibroblast viability, ATP luminescence; active compounds read low;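 active = viability at or below 50% in the single dose screen; inactive = viability above 50%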;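 also: compound exposure lasted 72 h before the ATP readout; 100% = median luminescence of untreated cell-only wells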
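material = human LL 47 lung fibroblast cells | dosing = compounds added from tenfold dosing solution, 0.1% DMSO final | timing = overnight cell rest, 72 h compound treatment at 37 °C | measured by = CellTiter-Glo luminescence measuring cellular ATP | evaluation = % viability versus median cells-only luminescence | control set = cell-only wells, no compound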
HCT116 PTEN-null: growth suppression of PTEN-null HCT116, primary screen, cell-based, CellTiter-Glo; viability, % at 10 µM; 140,000 tested, 1.2% active; HCT116 PTEN-null viability, 60 h; active compounds read low; AID 827, 2007;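 active = viability at or below a set limit, 4 SD under the median of all tested compounds, cut at about 3.7% in these data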;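 also: PTEN knockout HCT116 line with beta catenin targeted HCT116 as companion control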
HCT116 bCat-KO: primary screen for growth suppressors in beta-catenin knockout HCT116 cells (colon tumor, human). viability, % at 10 µM. HCT116 beta-catenin knockout viability, CellTiter-Glo, 60 h; active compounds read low. AID 818, 2007. 140,000 tested, 1.5% active;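 active = viability at or under a set limit, the compound median less 4 SD, cut at about 6% in these data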;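 also: 0% = Hyamine 1622 control at 20 µM and 100% = untreated cell control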
H69AR growth 86K: proliferation blockers of H69AR lung cancer cells, primary screen, cell-based, human, 86K library; H69AR lung tumor viability, ATP luminescence, 72 h; active compounds read low; viability, % at 10 µM; 85,000 tested, 6% active;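 active = viability at or below 40%; inactive = viability above 40%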;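 also: multidrug resistant small cell line overexpressing MRP-1 efflux transporter; 100% = mean luminescence of untreated control wells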
* = called active by the depositor; nt = not tested or not shown. The sample as a whole holds a higher share of hits than the screen did.

SMILES	HUVEC prolif 384	Fibroblast inh	HCT116 PTEN-null	HCT116 bCat-KO	H69AR growth 86K
CCOC(=O)COc1ccc(S(=O)(=O)N2CCc3ccccc3C2)cc1	6.2*	61	88	87	92
O=c1/c(=C\c2cccn2-c2ccccc2)sc2nc3ccccc3n12	59	100	102	93	28*
CCC1CSC(Nc2ccc(C(=O)/C=C/c3ccc(OC)c(OC)c3)cc2)=N1 (stereo not drawn)	nt	nt	3.4*	3.0*	nt
O=C(Cn1nc(Cl)nc1Cl)c1ccc2c(c1)OCCO2	83	96	95	80	38*
O=C(NCC1CCCO1)C1c2ccccc2C(=O)N1C1CCCCCC1 (stereo not drawn)	99	95	100	93	79
COC(=O)c1ccc2c(c1)N(Cc1nc(-c3ccc(Cl)cc3)oc1C)C(=O)C1CCCN21 (stereo not drawn)	87	96	nt	nt	15*
COCCNC(=O)C1CC(c2cccc(OC)c2)=NO1 (stereo not drawn)	99	97	101	85	92
CCOC(=O)c1[nH]c(C)c(C(=O)N2CCc3ccccc32)c1C	45	49*	12	13	26*
COc1cc(-c2nn3c(-c4ccccc4)nnc3s2)cc(OC)c1OC	80	102	8	4.9*	40
CCOC(=O)C(Cc1ccccc1)C(=O)Nc1cccc2ccccc12 (stereo not drawn)	nt	nt	85	89	nt
O=C(Nc1ccc(Cl)c(-c2nc3ccccc3[nH]2)c1)c1ccc2c(c1)OCO2	nt	nt	63	77	nt
O=S(=O)(NCc1ccc2c(c1)OCO2)c1cccc(S(=O)(=O)N2CCOCC2)c1	108	103	88	99	93
CSCc1nnc(NC(=O)c2ccc(S(=O)(=O)N(CC(C)C)CC(C)C)cc2)o1	nt	nt	11	9	nt
O=[N+]([O-])c1cccc(/C=C/c2nc3ccc([N+](=O)[O-])cc3[nH]2)c1	nt	nt	3.7*	9	nt
CC(=O)c1c(C)oc2c1C(=O)c1ccccc1C2=O	nt	nt	1.9*	2.6*	nt
CCCc1ccc(-c2cc(C(=O)N/N=C/c3ccc([N+](=O)[O-])o3)c3ccccc3n2)cc1	nt	nt	13	19	nt
Cc1cccc(-c2c3c(=O)n(C)c(=O)n(C)c3cn2C(C)(C)C)c1	89	86	94	86	59
CCCCn1c(NC(=O)C2CCCCC2)nc2ccccc21	61	57	9	5.2*	54
CC(=O)N1CCc2c(sc(NC(=O)C3CC3)c2-c2nc3ccccc3s2)C1	70	88	20	6.0*	50
Cc1cc(C(=O)CSc2ccc3c(c2)OCCO3)c(C)n1C1CC1	nt	nt	70	87	nt
COc1ccc(-c2cc(-c3ccccc3)c(C#N)c(S(C)=O)n2)cc1 (stereo not drawn)	6.8*	2.7*	1.3*	1.1*	2.3*
Cc1ccccc1C1CC(c2ccccc2OC(F)F)Nc2ncnn21 (stereo not drawn)	98	94	87	97	0.6*
Cc1cc(C)n2nc(CC(=O)NCc3ccccc3Cl)nc2n1	nt	nt	98	90	nt
Cc1ccc(NS(=O)(=O)c2ccc(OCC(=O)NCc3ccncc3)cc2)cc1	nt	nt	91	94	nt
CCN(CC)c1ccc(/C=N/NC(=O)Cc2cccs2)c(O)c1	nt	nt	6	5.2*	nt
SMILES	HUVEC prolif 384	Fibroblast inh	HCT116 PTEN-null	HCT116 bCat-KO	H69AR growth 86K
COc1ccc(CN(C)Cc2nc3scc(-c4ccccc4)c3c(=O)[nH]2)cc1OC	nt	nt	39	36	nt
CCS(=O)(=O)NCCc1csc(-c2ccccc2)n1	93	92	102	88	90
CC(C)(C)N1C(=O)Cc2c1nc(N)c1c(N)nc(N3CCCCC3CO)c(C#N)c21 (stereo not drawn)	74	88	86	74	20*
Cc1cc(NC(=O)c2ccoc2C)no1	83	91	89	84	71
COc1ccc(C(=O)c2no[n+]([O-])c2C(=O)c2ccc(OC)cc2)cc1	nt	nt	87	95	nt
COc1ccc(NC(=O)c2cnc(C)cn2)c2ncccc12	27*	49*	11	11	2.8*
Cn1c(SCC(=O)N/N=C/c2ccc([N+](=O)[O-])s2)nnc1-c1ccc(Cl)cc1	nt	nt	1.6*	1.9*	nt
CCOc1ccccc1NC(=O)CN(c1cc(C)cc(C)c1)S(=O)(=O)c1c(C)noc1C	91	93	86	95	73
COc1cccc(-c2nn(C)c3sc(C(=O)NCc4ccco4)cc23)c1	63	96	64	81	59
Cn1cc(C(=O)N/N=C/C(Br)=C/c2ccccc2)ccc1=O	nt	nt	3.3*	3.6*	nt
COC(=O)CNC(=O)Cc1c(F)cccc1Cl	97	95	100	96	108
CCC(=O)OCCNc1cc(Sc2nccn2C)c2nonc2c1[N+](=O)[O-]	nt	nt	1.7*	1.6*	nt
Cc1cc(C)c2c(n1)sc1c(=O)n(Cc3ccccc3Cl)nnc12	108	102	78	70	99
CC(C)CN(C(=O)c1cc2ccccc2o1)c1c(N)n(CC(C)C)c(=O)[nH]c1=O	nt	nt	96	92	nt
N=c1c2c(-c3ccccc3)c(-c3ccccc3)oc2ncn1CCN1CCOCC1	54	84	24	26	42
Cc1[nH]nc2c1C(c1ccc(-c3ccccc3C#N)o1)C(C#N)=C(N)O2 (stereo not drawn)	31	74	75	68	1.6*
COc1ccc(C(CCNCc2ccccc2)c2ccc(F)cc2)cc1 (stereo not drawn)	nt	nt	2.4*	2.0*	nt
CCOC(=O)c1c2ccc(OCC(=O)N/N=C/c3ccccc3C(F)(F)F)cc2n2ccccc12	nt	nt	1.9*	1.5*	nt
O=[N+]([O-])c1cc(-c2nc3nc4ccccc4nc3n2CCc2ccccc2)cc([N+](=O)[O-])c1	nt	nt	76	65	nt
CCCCCCC(=O)N(O)C1CC(=O)N(c2ccc(Br)cc2)C1=O (stereo not drawn)	82	81	80	78	33*
O=C1c2ccccc2NC(c2ccc(Cl)cc2Cl)N1O (stereo not drawn)	80	72	8	3.5*	nt
CCOc1nc(NC(=O)NS(=O)(=O)c2cccc(Cl)c2)nc(-c2ccccc2)n1	nt	nt	104	100	nt
CCOC(=O)C(C)Oc1cccc2c(=O)n(CC(=O)NCc3ccc4c(c3)OCO4)ccc12 (stereo not drawn)	50	60	7	8	30*
NNC(=O)COc1cccc2cccnc12	98	92	111	101	101
CCOc1ccc(Br)cc1S(=O)(=O)Nc1nc(CN2CCOCC2)nc2sc(C)c(C)c12	84	98	91	98	34*
CCN(CC)c1nc(N)c2c(N)nc3c(c2c1C#N)CC(c1ccccc1)O3 (stereo not drawn)	72	86	62	78	59
Nc1cccc(Nc2nc(OC(C(F)(F)F)C(F)(F)F)nc(OC(C(F)(F)F)C(F)(F)F)n2)c1	44	63	2.4*	6	1.5*
O=C(/C=C/c1ccccc1)CC(O)(c1ccccc1)C(F)(F)F (stereo not drawn)	26*	35*	nt	3.9*	2.0*

Screening results (PubChem)
